Changes are numbered by the printed parent chain.
B1: Recombinant collagen binding domain (CBD) from human MMP-2, wildtype (domain or fragment)
chain: VVRVKYGNADGEYCKFPFLFNGKEYNSCTDTGRSDGFLWCSTTYNFEKDGKYGFCPHEALFTMGGNAEGQPCKFPFRFQGTSYDSCTTEGRTDGYRWCGTTEDYDRDKKYGFCPETAMSTVGGNSEGAPCVFPFTFLGNKYESCTSAGRSDGKMWCATTANYDDDRKWGFCPDQ
modifications: 15N (or 15N and 13C) labelled for NMR; biotinylated for the microwell assay
B2: E^321A: rCBD variant, single-point alanine substitution at E^321, module 2 (protein)
chain: APSPIIKFPGDVAPKTDKELAVQYLNTFYGCPKESCNLFVLKDTLKKMQKFFGLPQTGDLDQNTIETMRKPRCGNPDVANYNFFPRKPKWDKNQITYRIIGYTPDLDPETVDDAFARAFQVWSDVTPLRFSRIHDGEADIMINFGRWEHGDGYPFDGKDGLLAHAFAPGTGVGGDSHFDDDELWTLGEGQVVRVKYGNADGEYCKFPFLFNGKEYNSCTDTGRSDGFLWCSTTYNFEKDGKYGFCPHEALFTMGGNAEGQPCKFPFRFQGTSYDSCTTEGRTDGYRWCGTTADYDRDKKYGFCPETAMSTVGGNSEGAPCVFPFTFLGNKYESCTSAGRSDGKMWCATTANYDDDRKWGFCPDQGYSLFLVAAHEFGHAMGLEHSQDPGALMAPIYTYTKNFRLSQDDIKGIQELYGASPDIDLGTGPTPTLGPVTPEICKQDIVFDGIAQIRGEIFFFKDRFIWRTVTPRDKPMGPLLVATFWPELPEKIDAVYEAPQEEKAVFFAGNEYWIYSASTLERGYPKPLTSLGLPPDVQRVDAAFNWSKNKKTYIFAGDKFWRYNEVKKKMDPGFPKLIADAWNAIPDNLDAVVDLQGGGHSYFFKGAYYLKLENQSLKSVKFGSIKSDWLGC
modifications: biotinylated for the microwell assay; left off: His tag, end not stated, state not stated
B3: Y^381A: rCBD variant, single-point alanine substitution at Y^381, module 3 (protein)
chain: B2 chain with A292E, Y352A
modifications: biotinylated for the microwell assay; left off: His tag, end not stated, state not stated
B4: Y^329A: rCBD variant, single-point alanine substitution at Y^329, module 2 (protein)
chain: B2 chain with A292E, Y300A
modifications: biotinylated for the microwell assay; left off: His tag, end not stated, state not stated
B5: R^368A: rCBD variant, single-point alanine substitution at R^368, module 3 (protein)
chain: B2 chain with A292E, R339A
modifications: biotinylated for the microwell assay; left off: His tag, end not stated, state not stated
B6: Y^302A: rCBD variant, single-point alanine substitution at Y^302, module 2 (protein)
chain: B2 chain with Y273A, A292E
modifications: biotinylated for the microwell assay; left off: His tag, end not stated, state not stated
B7: E^361A: rCBD variant, single-point alanine substitution at E^361, negative control (protein)
chain: B2 chain with A292E, E332A
modifications: biotinylated for the microwell assay; left off: His tag, end not stated, state not stated
B8: Y^323A: rCBD variant, single-point alanine substitution at Y^323, module 2 (protein)
chain: B2 chain with A292E, Y294A
modifications: biotinylated for the microwell assay; left off: His tag, end not stated, state not stated
B9: F^280A: rCBD variant, single-point alanine substitution at F^280, negative control (protein)
chain: B2 chain with F251A, A292E
modifications: biotinylated for the microwell assay; left off: His tag, end not stated, state not stated
B10: F^297A: rCBD variant, single-point alanine substitution at F^297, module 2 (protein)
chain: B2 chain with F268A, A292E
modifications: biotinylated for the microwell assay; left off: His tag, end not stated, state not stated
B11: W^374A: rCBD variant, single-point alanine substitution at W^374, module 3 (protein)
chain: B2 chain with A292E, W345A
modifications: biotinylated for the microwell assay; left off: His tag, end not stated, state not stated

Key:
MMP-2 CBD modules = conditions: cited from earlier work
[1] = target: denatured type I collagen (gelatin), rat tail (rat, UniProt P02454 152-1207; P02466 86-1125); test: SPR
native type I collagen = test: Surface plasmon resonance binding to immobilized native type I collagen; parameters: species or system rat; conditions: 1 µM analyte, Biacore buffer pH 7.4; compared to WT CBD
How it was run: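 Native non-pepsin-treated acid-soluble rat tail type I collagen in 10 mM sodium acetate, pH 4.5, was amine-coupled to EDC/NHS-activated CM5 chips at ~3000 RU, then ethanolamine-blocked; an uncoated flow cell served as control. Analytes at 1 µM in 10 mM HEPES, 150 mM NaCl, 0.005% P20, pH 7.4, flowed at 5 µl/min for 6 min. RU were averaged over 5 s before injection end. Chips were regenerated with 6 M guanidine-HCl, with WT CBD run at the start and end of each series.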

[2] = system: gelatin (denatured type I collagen); test: Surface plasmon resonance binding to immobilized gelatin; parameters: species or system rat; conditions: 1 µM analyte, Biacore buffer pH 7.4; compared to WT CBD

Sequence of denatured type I collagen (gelatin), rat tail (P02454 152-1207, chain 1 of 2): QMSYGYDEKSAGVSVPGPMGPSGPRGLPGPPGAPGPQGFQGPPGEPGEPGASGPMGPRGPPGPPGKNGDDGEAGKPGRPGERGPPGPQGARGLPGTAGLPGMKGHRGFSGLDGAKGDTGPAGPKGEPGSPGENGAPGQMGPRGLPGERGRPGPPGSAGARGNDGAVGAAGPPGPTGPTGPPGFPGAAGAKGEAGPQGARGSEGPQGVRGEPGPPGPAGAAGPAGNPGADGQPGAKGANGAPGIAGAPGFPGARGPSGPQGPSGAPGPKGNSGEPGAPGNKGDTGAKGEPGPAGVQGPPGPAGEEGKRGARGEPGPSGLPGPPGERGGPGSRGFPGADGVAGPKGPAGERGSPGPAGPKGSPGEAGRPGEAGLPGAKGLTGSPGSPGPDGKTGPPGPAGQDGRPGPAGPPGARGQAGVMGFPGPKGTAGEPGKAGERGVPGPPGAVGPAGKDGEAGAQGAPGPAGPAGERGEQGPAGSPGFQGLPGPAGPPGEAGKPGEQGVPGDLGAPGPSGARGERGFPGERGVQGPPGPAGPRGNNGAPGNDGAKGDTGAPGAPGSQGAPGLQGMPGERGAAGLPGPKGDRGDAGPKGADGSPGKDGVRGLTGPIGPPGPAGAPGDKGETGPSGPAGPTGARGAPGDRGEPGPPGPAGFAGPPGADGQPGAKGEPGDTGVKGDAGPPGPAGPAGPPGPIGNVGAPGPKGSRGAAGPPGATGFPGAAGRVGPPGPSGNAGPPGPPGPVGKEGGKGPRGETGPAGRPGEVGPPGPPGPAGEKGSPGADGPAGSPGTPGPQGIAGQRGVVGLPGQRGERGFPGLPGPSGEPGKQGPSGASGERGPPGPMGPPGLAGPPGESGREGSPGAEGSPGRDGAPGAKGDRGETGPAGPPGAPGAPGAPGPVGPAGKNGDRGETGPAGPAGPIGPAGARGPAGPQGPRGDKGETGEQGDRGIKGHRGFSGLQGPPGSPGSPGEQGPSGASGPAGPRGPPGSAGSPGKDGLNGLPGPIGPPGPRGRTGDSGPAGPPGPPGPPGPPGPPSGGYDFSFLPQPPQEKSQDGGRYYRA
Sequence of denatured type I collagen (gelatin), rat tail (P02466 86-1125, chain 2 of 2): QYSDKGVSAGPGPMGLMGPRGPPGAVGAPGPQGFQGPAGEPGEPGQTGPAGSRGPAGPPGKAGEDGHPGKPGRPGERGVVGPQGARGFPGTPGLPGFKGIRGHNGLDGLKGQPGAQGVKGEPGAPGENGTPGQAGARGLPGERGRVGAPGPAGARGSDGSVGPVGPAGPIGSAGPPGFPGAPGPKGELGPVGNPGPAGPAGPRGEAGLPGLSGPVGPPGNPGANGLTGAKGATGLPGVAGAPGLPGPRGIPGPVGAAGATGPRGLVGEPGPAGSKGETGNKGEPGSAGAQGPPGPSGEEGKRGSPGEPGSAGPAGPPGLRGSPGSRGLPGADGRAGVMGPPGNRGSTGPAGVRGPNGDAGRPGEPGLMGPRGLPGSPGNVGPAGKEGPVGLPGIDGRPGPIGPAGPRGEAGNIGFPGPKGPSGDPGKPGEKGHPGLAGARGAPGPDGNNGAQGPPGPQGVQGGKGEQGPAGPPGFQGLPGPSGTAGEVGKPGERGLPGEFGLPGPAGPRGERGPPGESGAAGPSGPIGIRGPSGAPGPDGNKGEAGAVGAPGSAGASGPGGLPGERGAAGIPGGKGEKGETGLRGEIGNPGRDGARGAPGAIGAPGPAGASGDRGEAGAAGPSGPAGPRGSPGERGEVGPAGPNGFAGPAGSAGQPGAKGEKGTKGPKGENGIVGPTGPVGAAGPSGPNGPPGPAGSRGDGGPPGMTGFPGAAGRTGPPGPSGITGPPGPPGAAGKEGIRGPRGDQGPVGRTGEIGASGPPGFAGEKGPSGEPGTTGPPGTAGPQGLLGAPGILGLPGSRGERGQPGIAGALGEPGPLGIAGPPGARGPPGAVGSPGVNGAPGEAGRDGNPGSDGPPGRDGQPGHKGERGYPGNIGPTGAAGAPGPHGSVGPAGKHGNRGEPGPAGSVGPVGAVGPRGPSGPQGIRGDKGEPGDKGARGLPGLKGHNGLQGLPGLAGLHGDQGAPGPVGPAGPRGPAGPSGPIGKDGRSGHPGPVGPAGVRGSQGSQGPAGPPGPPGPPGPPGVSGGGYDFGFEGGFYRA

Molecule | relative affinity of modules 1 and 2 versus module 3 for collagen-like peptide (MMP-2 CBD modules) | spectral perturbations of isolated CBD module 2 (MMP-2 CBD modules; early NMR study) | Kd [1] [nM] | binding to native type I collagen (SPR, RU) (native type I collagen) | binding to gelatin / denatured type I collagen (SPR, RU) [2]
(Pro-Pro-Gly)6 | modules 1 and 2 have higher affinity | spectral perturbations of the surface-exposed aromatic residues Phe21, Tyr38, Trp40, Tyr47, Tyr53 and Phe55, as well as the neighboring Gly33-Gly37 segment | – | – | –
B1 | – | – | 2900 | – | –
B2 | – | – | – | no reduction in collagen-binding | no reduction in collagen-binding
B3 | – | – | – | strong reduction in binding | strong reduction in binding
B4 | – | – | – | strong reduction in binding | strong reduction in binding
B5 | – | – | – | strong reduction in binding | strong reduction in binding
B6 | – | – | – | strong reduction in binding | strong reduction in binding
B7 | – | – | – | no reduction in collagen-binding | no reduction in collagen-binding
B8 | – | – | – | strong reduction in binding | strong reduction in binding
B9 | – | – | – | no reduction in collagen-binding | no reduction in collagen-binding
B10 | – | – | – | strong reduction in binding | strong reduction in binding
B11 | – | – | – | strong reduction in binding | strong reduction in binding
